Experimental data from ChEMBL document CHEMBL4477237, “Structure-Based Design of β5c Selective Inhibitors of Human Constitutive Proteasomes” (J Med Chem, 2016).
Active and inactive are the calls of the source. The calls are words filed in the database; no cut-off is given here.

Experiments:
[1] = target: T1, Proteasome Macropain subunit MB1 (Homo sapiens) (UniProt P28074); assay: (§1) Inhibition of catalytic activity of constitutive proteasome 20s subunit beta5 in human Raji cells incubated for 1 hr by BODIPY(TMR)-NC-005-VS probe based competitive activity based protein profiling assay; format: cell-based
T1 sequence (whole entry): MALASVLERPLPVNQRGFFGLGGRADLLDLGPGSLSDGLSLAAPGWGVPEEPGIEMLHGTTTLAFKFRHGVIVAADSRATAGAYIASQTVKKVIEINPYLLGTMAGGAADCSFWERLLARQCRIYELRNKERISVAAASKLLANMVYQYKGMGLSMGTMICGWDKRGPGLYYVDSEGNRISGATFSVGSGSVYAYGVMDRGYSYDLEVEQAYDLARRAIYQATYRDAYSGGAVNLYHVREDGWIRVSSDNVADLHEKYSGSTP

[2] = target: T2, Proteasome Macropain subunit MB1 (Homo sapiens, UniProt P28074); assay: as §1; format: cell-based
T2 sequence (P28074 whole entry): T1 sequence (whole entry)

[3] = target: Proteasome Macropain subunit (Homo sapiens) (UniProt P49721); assay: Inhibition of catalytic activity of constitutive proteasome 20s subunit beta2 in human Raji cells incubated for 1 hr by BODIPY(FL)-LU-112 probe based competitive activity based protein profiling assay; format: cell-based
[4] = target: T3, Proteasome component C5 (Homo sapiens) (UniProt P20618); assay: Inhibition of catalytic activity of constitutive proteasome 20s subunit beta1 in human Raji cells incubated for 1 hr by Cy5-NC-001 probe based competitive activity based protein profiling assay; format: cell-based
T3 sequence (whole entry): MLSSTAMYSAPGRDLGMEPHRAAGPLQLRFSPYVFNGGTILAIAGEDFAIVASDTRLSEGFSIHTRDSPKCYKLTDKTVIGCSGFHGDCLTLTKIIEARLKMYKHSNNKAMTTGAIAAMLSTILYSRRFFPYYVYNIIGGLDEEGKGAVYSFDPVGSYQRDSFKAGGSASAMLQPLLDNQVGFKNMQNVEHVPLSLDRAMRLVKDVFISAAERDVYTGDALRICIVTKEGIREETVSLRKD

[5] = target: Proteasome subunit beta type-9 (β1i, LMP2) (Homo sapiens) (UniProt P28065); assay: Inhibition of catalytic activity of immunoproteasome 20s subunit beta1 in human Raji cells incubated for 1 hr by Cy5-NC-001 probe based competitive activity based protein profiling assay
[6] = target: Proteasome subunit beta type-8 (β5i, LMP7) (Homo sapiens) (UniProt P28062); assay: Inhibition of catalytic activity of immunoproteasome 20s subunit beta5 in human Raji cells incubated for 1 hr by BODIPY(TMR)-NC-005-VS probe based competitive activity based protein profiling assay
[7] = target: T2, Proteasome Macropain subunit MB1; assay: (§2) Inhibition of catalytic activity of constitutive proteasome 20s subunit beta5 in human RPMI8226 cells incubated for 1 hr by BODIPY(TMR)-NC-005-VS probe based competitive activity based protein profiling assay; format: cell-based
Summary of the method: (§3)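 Live RPMI-8226 cells ((5-8)x10⁵ cells/mL; RPMI-1640, 10% FCS, GlutaMAX, pen/strep, 5% CO₂) exposed to inhibitor 1 h at 37 °C. Cells washed with PBS and lysed in digitonin/ATP buffer on ice 1 h. Lysates then labelled 1 h with the ABP cocktail and run on SDS-PAGE. In-gel fluorescence bands were normalized to mock and corrected for loading by Coomassie. IC50 from mean of three independent experiments.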

Homo sapiens = species on record: Homo sapiens; assay: Selectivity ratio of IC50 for immunoproteasome 20s subunit beta5 in human Raji cells to IC50 for constitutive proteasome 20s subunit beta5 in human Raji cells; format: cell-based
Summary of the method: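 Initial screen in Raji cell extracts. Inhibitor at 0.01, 0.1, 1.0 and 10.0 µM final for 1 h at 37 °C, then ABP cocktail 1 h. In-gel fluorescence of β5c/β5i bands normalized to mock-treated extract, giving residual activity. Run once. IC50s from this screen feed the β5i/β5c ratio.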

[8] = target: T1, Proteasome Macropain subunit MB1 (Homo sapiens); assay: Inhibition of catalytic activity of immunoproteasome 20s subunit beta5/constitutive 20s subunit beta5 in human AMO1 cells assessed as accumulation of ubiquitinated-GFP at 100 uM after 1 hr by FACS analysis; format: cell-based
Summary of the method: (§4)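 AMO-1 myeloma clone stably expressing Ub-G76V-GFP (G418-selected). 5x10⁵ cells pulsed 1 h at 37 °C with inhibitor, washed with PBS, then chased 12 h in inhibitor-free medium (37 °C, 5% CO₂). GFP median fluorescence intensity read by flow cytometry in FITC channel.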

[9] = target: Proteasome subunit beta type-8 (β5i, LMP7) (Homo sapiens) (UniProt P28062); assay: Inhibition of catalytic activity of immunoproteasome 20s subunit beta5 in human RPMI8226 cells incubated for 1 hr by BODIPY(TMR)-NC-005-VS probe based competitive activity based protein profiling assay
[10] = target: T1, Proteasome Macropain subunit MB1 (Homo sapiens); assay: as §2; format: cell-based; summary of the method: as §3
[11] = target: T3, Proteasome component C5 (Homo sapiens); assay: Inhibition of catalytic activity of constitutive proteasome 20s subunit beta1 in human RPMI8226 cells incubated for 1 hr by Cy5-NC-001 probe based competitive activity based protein profiling assay; format: cell-based; summary of the method: as §3
[12] = target: Proteasome subunit beta type-9 (β1i, LMP2) (Homo sapiens) (UniProt P28065); assay: Inhibition of catalytic activity of immunoproteasome 20s subunit beta1 in human RPMI8226 cells incubated for 1 hr by Cy5-NC-001 probe based competitive activity based protein profiling assay
[13] = target: Proteasome Macropain subunit (Homo sapiens) (UniProt P49721); assay: Inhibition of catalytic activity of constitutive proteasome 20s subunit beta2 in human RPMI8226 cells incubated for 1 hr by BODIPY(FL)-LU-112 probe based competitive activity based protein profiling assay; format: cell-based; summary of the method: as §3
[14] = target: T1, Proteasome Macropain subunit MB1 (Homo sapiens); assay: Inhibition of catalytic activity of immunoproteasome 20s subunit beta5/constitutive 20s subunit beta5 in human AMO1 cells assessed as accumulation of ubiquitinated-GFP at 3 uM after 1 hr by FACS analysis; format: cell-based; summary of the method: as §4

## CC(C)C[C@H](NC(=O)[C@H](Cc1ccccc1)NC(=O)[C@H](CC1CCC(C)CC1)NC(=O)[C@H](Cc1ccccc1)N=[N+]=[N-])C(=O)[C@@]1(C)CO1 (some centres not stated)
[1]
  pIC50(app): 8.7
[2]
  IC50: 2 nM
[3]
  pIC50(app): 7.34
[4]
  pIC50(app): < 4
[5]
  pIC50(app): < 4
[6]
  pIC50(app): 7.96

## CC(C)C[C@H](NC(=O)CN1CCOCC1)C(=O)N[C@@H](C[C@H]1CC[C@H](C2CCCCC2)CC1)C(=O)N[C@@H](Cc1ccccc1)C(=O)N[C@@H](C)C(=O)[C@@]1(C)CO1
[2]
  IC50: 28 nM
[7]
  IC50: 274 nM
Homo sapiens
  Ratio IC50: 814
[8]
  inhibition: Active

## C[C@H](NC(=O)[C@H](Cc1ccccc1)NC(=O)[C@H](C[C@H]1CC[C@H](C2CCCCC2)CC1)NC(=O)[C@H](Cc1ccccc1)N=[N+]=[N-])C(=O)[C@@]1(C)CO1
[2]
  IC50: 4.9 nM
[9]
  inhibition: inactive
[10]
  inhibition: inactive
[11]
  inhibition: inactive
[12]
  inhibition: inactive
[13]
  inhibition: inactive

## COc1ccc(C[C@H](NC(=O)Cc2ccc3ccccc3c2)C(=O)N[C@@H](Cc2ccccc2)C(=O)N[C@@H](CC(C)C)C(=O)[C@@]2(C)CO2)cc1
[14]
  inhibition: Active
